Measurements reported in PubChem BioAssay AID488820 (Broad Institute, 2010).
Calls of active or inactive are those of the source.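 The calls were made as follows: active = compounds raising nuclear GFP-tagged hypoxia factor signal, with fitted half-maximal dose at or below the top valid dose; inconclusive = flat response of 30 to 70% activation, or poor curve fit; inactive = the rest, including opposite-direction effects.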

Test system: not listed separately
Experiment: GFP-HIF1a nuclear translocation activators – imaging, U2OS HIF1a-GFP, high content, dry powder, dose response (AID 488820)
Conditions: U2OS HIF1a-GFP, nuclear intensity imaging; at 38 µM (top of the series)
In short: (§1)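 Material – U2OS cells with GFP-HIF1alpha · Amount – 2,000 cells/well · Buffer or medium – culture medium lacking phenol red · Dosing – Eight-point threefold dilution series, delivered by pin transfer · Schedule – 24 h compound exposure at 37 °C · Repeats – duplicate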

Q: For `O=C(Nc1ncc2ccccc2n1)c1cc(-c2ccccc2)on1`, which activation is on record?
A: The activation was 1.57% (inactive).

Q: With `Cc1cccc(NC(=O)c2cc(-c3ccccc3)on2)n1` as the compound, how does the activation read?
A: Its activation is 9.15% (inactive).

Q: With `CN1CCN(C(=O)c2cc(-c3ccccc3)on2)CC1` as the compound, how does the activation read?
A: Its activation is 3.08% (inactive).

Q: With `Cc1cccc(CNC(=O)c2cc(-c3ccccc3)on2)c1` as the compound, how does the activation read?
A: Its activation is 11.8% (inactive).

Q: With `Cn1c(NC(=O)c2cc(-c3ccccc3)on2)nc2ccccc21` as the compound, how does the activation read?
A: The activation was -0.56% (inactive).

Q: For `CC(C)(C)CCNC(=O)c1cc(-c2ccccc2)on1`, which activation is on record?
A: The activation was 17.6% (inactive).

Q: For `O=C(c1cc(-c2ccccc2)on1)N1CCC(N2CCCC2)CC1`, which activation is on record?
A: The activation was 12.8% (inactive).

Q: For `O=C(NCc1ccccc1)c1cc(-c2ccccc2)on1`, which activation is on record?
A: Its activation is 15.8% (inactive).

Q: With `O=C(NCCN1CCCCC1)c1cc(-c2ccccc2)on1` as the compound, how does the activation read?
A: The activation was 31.8% (inactive).

Q: With `CN(C)CCNC(=O)c1cc(-c2ccccc2)on1` as the compound, how does the activation read?
A: The activation was 6.65% (inactive).

Q: For `O=C(Nc1cnc2ccccc2c1)c1cc(-c2ccccc2)on1`, which activation is on record?
A: Its activation is 5.39% (inactive).

Q: Which activation does the source give for `O=C(Nc1cn2ccccc2n1)c1cc(-c2ccccc2)on1` here?
A: Its activation is 1.49% (inactive).

Q: Which activation does the source give for `O=C(c1cc(-c2ccccc2)on1)N1CCc2cccnc21` here?
A: The activation was -2.04% (inactive).

Q: With `O=C(Nc1ncc(-c2ccccc2)o1)c1cc(-c2ccccc2)on1` as the compound, how does the activation read?
A: Its activation is 7.7% (inactive).

Q: With `O=C(c1cc(-c2ccccc2)on1)N1CCC(N2CCOCC2)CC1` as the compound, how does the activation read?
A: The activation was 14.1% (inactive).

Q: With `Cc1ccc(CNC(=O)c2cc(-c3ccccc3)on2)cc1` as the compound, how does the activation read?
A: Its activation is 12.8% (inactive).

Q: Which activation does the source give for `Cc1ccccc1CNC(=O)c1cc(-c2ccccc2)on1` here?
A: The activation was 23% (inactive).

Q: With `O=C(c1cc(-c2ccccc2)on1)N1CCC(CO)CC1` as the compound, how does the activation read?
A: The activation was -4.8% (inactive).

Q: For `O=C(NC1CCc2ccccc2C1)c1cc(-c2ccccc2)on1` (stereo not drawn), which activation is on record?
A: Its activation is 30.1% (inactive).

Q: Which activation does the source give for `O=C(Nc1nc2ccccc2s1)c1cc(-c2ccccc2)on1` here?
A: Its activation is 12.2% (inactive).

Q: Which activation does the source give for `O=C(Nc1nc(-c2ccccc2)cs1)c1cc(-c2ccccc2)on1` here?
A: The activation was 4.03% (inactive).

Q: Which activation does the source give for `O=C(c1cc(-c2ccccc2)on1)N1CCN(c2ccncc2)CC1` here?
A: The activation was 31% (inactive).

Q: For `O=C(Nc1ccc2ccccc2n1)c1cc(-c2ccccc2)on1`, which activation is on record?
A: Its activation is -3.83% (inactive).

Q: Which activation does the source give for `Cc1ccc(NC(=O)c2cc(-c3ccccc3)on2)cn1` here?
A: The activation was 25.1% (inactive).

Q: With `Cn1c(-c2ccccc2)cnc1NC(=O)c1cc(-c2ccccc2)on1` as the compound, how does the activation read?
A: The activation was -4.96% (inactive).

Q: With `O=C(NC1Cc2ccccc2C1)c1cc(-c2ccccc2)on1` as the compound, how does the activation read?
A: Its activation is 6.89% (inactive).

Q: Which activation does the source give for `O=C(NCC1CCCCC1)c1cc(-c2ccccc2)on1` here?
A: Its activation is 18.3% (inactive).

Q: Which activation does the source give for `O=C(Nc1nnc(-c2ccccc2)s1)c1cc(-c2ccccc2)on1` here?
A: Its activation is -0.482% (inactive).

Test system: U2OS HIF1a-GFP, nuclear intensity imaging
Experiment: as above
Conditions: not given
In short: as §1

Q: Which AC50 does the source give for `c1ccc(-c2cnc(Nc3nc(-c4ccccn4)nnc3-c3ccccc3)s2)cc1` here?
A: Its AC50 is 17.7 µM.

Q: Which AC50 does the source give for `CN1CCN(c2nc(-c3ccccn3)nnc2-c2ccccc2)CC1` here?
A: Its AC50 is 5.11 µM.

Q: With `Cc1ccc(Nc2nc(-c3ccccn3)nnc2-c2ccccc2)cn1` as the compound, how does the AC50 read?
A: Its AC50 is 7.08 µM.

Q: With `CCCCNC(=O)c1cc(-c2ccccc2)on1` as the compound, how does the AC50 read?
A: Its AC50 is 6.16 µM.

Q: For `c1ccc(-c2nnc(-c3ccccn3)nc2Nc2nc3ccccc3s2)cc1`, which AC50 is on record?
A: The AC50 was 5.32 µM.

Q: Which AC50 does the source give for `c1ccc(-c2nnc(-c3ccccn3)nc2NCCCN2CCOCC2)cc1` here?
A: The AC50 was 2.42 µM.

Q: For `Cc1cccc(CNc2nc(-c3ccccn3)nnc2-c2ccccc2)c1`, which AC50 is on record?
A: Its AC50 is 0.621 µM.

Q: Which AC50 does the source give for `c1ccc(-c2nnc(Nc3nc(-c4ccccn4)nnc3-c3ccccc3)s2)cc1` here?
A: The AC50 was 7.41 µM.

Q: For `Cc1ccccc1CNc1nc(-c2ccccn2)nnc1-c1ccccc1`, which AC50 is on record?
A: Its AC50 is 2.73 µM.

Q: For `c1ccc(-c2nnc(-c3ccccn3)nc2N2CCN(c3ccncc3)CC2)cc1`, which AC50 is on record?
A: Its AC50 is 2.68 µM.

Q: With `O=C(NCCCN1CCOCC1)c1cc(-c2ccccc2)on1` as the compound, how does the AC50 read?
A: The AC50 was 18.1 µM.

Q: Which AC50 does the source give for `c1ccc(CNc2nc(-c3ccccn3)nnc2-c2ccccc2)cc1` here?
A: The AC50 was 3.08 µM.

Q: With `c1ccc(-c2csc(Nc3nc(-c4ccccn4)nnc3-c3ccccc3)n2)cc1` as the compound, how does the AC50 read?
A: Its AC50 is 10.1 µM.

Q: For `Cc1ccc(CNc2nc(-c3ccccn3)nnc2-c2ccccc2)cc1`, which AC50 is on record?
A: The AC50 was 1.1 µM.

Q: For `O=C(NCCCn1ccnc1)c1cc(-c2ccccc2)on1`, which AC50 is on record?
A: Its AC50 is 8.03 µM.

Q: For `O=C(NCC1CC1)c1cc(-c2ccccc2)on1`, which AC50 is on record?
A: Its AC50 is 16.1 µM.

Q: Which AC50 does the source give for `c1ccc(-c2nnc(-c3ccccn3)nc2Nc2cnc3ccccc3n2)cc1` here?
A: Its AC50 is 5.59 µM.

Q: For `OCCCNc1nc(-c2ccccn2)nnc1-c1ccccc1`, which AC50 is on record?
A: The AC50 was 5.73 µM.

Q: For `c1ccc(-c2nnc(-c3ccccn3)nc2N2CCC(N3CCOCC3)CC2)cc1`, which AC50 is on record?
A: Its AC50 is 6.51 µM.

Q: For `CN(C)c1nc(-c2ccccn2)nnc1-c1ccccc1`, which AC50 is on record?
A: The AC50 was 2.94 µM.

Q: For `C=CCNc1nc(-c2ccccn2)nnc1-c1ccccc1`, which AC50 is on record?
A: The AC50 was 2.7 µM.

Q: With `Cn1c(-c2ccccc2)cnc1Nc1nc(-c2ccccn2)nnc1-c1ccccc1` as the compound, how does the AC50 read?
A: Its AC50 is 4.31 µM.

Q: For `c1ccc(-c2nnc(-c3ccccn3)nc2NCC2CCCCC2)cc1`, which AC50 is on record?
A: The AC50 was 0.882 µM.

Q: With `O=C(NCCCO)c1cc(-c2ccccc2)on1` as the compound, how does the AC50 read?
A: Its AC50 is 6.09 µM.

Q: Which AC50 does the source give for `O=C(NCCCCO)c1cc(-c2ccccc2)on1` here?
A: The AC50 was 2.1 µM.

Q: With `O=C(NCCN1CCOCC1)c1cc(-c2ccccc2)on1` as the compound, how does the AC50 read?
A: The AC50 was 6.66 µM.

Q: Which AC50 does the source give for `CC(C)(C)CCNc1nc(-c2ccccn2)nnc1-c1ccccc1` here?
A: The AC50 was 3.27 µM.

Q: Which AC50 does the source give for `c1ccc(-c2nnc(-c3ccccn3)nc2NCC2CC2)cc1` here?
A: The AC50 was 3.37 µM.

Q: For `c1ccc(-c2nnc(-c3ccccn3)nc2NCCN2CCOCC2)cc1`, which AC50 is on record?
A: Its AC50 is 5.41 µM.

Q: With `Cc1cccc(Nc2nc(-c3ccccn3)nnc2-c2ccccc2)n1` as the compound, how does the AC50 read?
A: The AC50 was 2.98 µM.
